In PubChem BioAssay AID493237 (Broad Institute, 2011):
“And” between values parts separate entries of the source, which are not always exact repeats. Equal entries are not always repeated. The source made the active and inactive calls.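 How the source made its calls: active means fitted curve reaching 40% activation at a concentration no higher than the top valid dose tested; inconclusive means flat curve between 30 and 70% activation, or poor fit; inactive means the rest, including opposite-direction effects.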

Test system: not listed separately
Assay: HRE-luciferase activation in iron medium, dose response, mechanism study for HIF pathway activator project, cell-based, U2OS, luminescence, dry powder, set 2 (AID 493237)
Conditions: U2OS HRE-luciferase reporter, iron condition, luminescence; at 38 µM (top of the series)
How it was run: (§1)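 System: human U2OS osteosarcoma cells with stable 3×HRE-driven luciferase reporter. Quantity: 6,000 cells/well. Also added: ferric nitrate at 50 µM final, added before compound. Incubation: 24 h pre-dosing growth, 24 h compound exposure, 37 °C. Measured by: Steady-Glo luminescence.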
For `c1ccc(-c2nnc(-c3ccccn3)nc2N2CCC(C3CCCCC3)C2)cc1` (configuration not stated), the activation was -30.3% (inactive).
In the case of `O=C(NCC1CCCCC1)c1cc(-c2ccccc2)on1`, the activation is reported as 21.9% (inactive).
With `O=C(Nc1cn2ccccc2n1)c1cc(-c2ccccc2)on1` the activation was -9.98% (inactive).
For `c1ccc(-c2nnc(-c3ccccn3)nc2Nc2nc3ccccc3s2)cc1`, the activation was 21.8% (inactive).
With `Cn1c(NC(=O)c2cc(-c3ccccc3)on2)nc2ccccc21` the activation was 7.37% (inactive).
In the case of `c1ccc(-c2nnc(-c3ccccn3)nc2NCC2CCOCC2)cc1`, the activation is reported as 137% (inactive).
For `Oc1ccc(CN2CCC3CCCCC3C2)c2cccnc12` (configuration not stated), the activation was -51.1% (inactive).
In the case of `O=C(Nc1nnc(-c2ccccc2)s1)c1cc(-c2ccccc2)on1`, the activation is reported as 2.91% (inactive).
For `O=C(Nc1cnc2ccccc2c1)c1cc(-c2ccccc2)on1`, the activation was 14% (inactive).
With `O=C(NCCN1CCCCC1)c1cc(-c2ccccc2)on1` the activation was 15.3% (inactive).
In the case of `O=C(c1cc(-c2ccccc2)on1)N1CCN(c2ccncc2)CC1`, the activation is reported as -11.7% (inactive).
With `Oc1ccc(CN2CCc3ccccc3C2)c2cccnc12` the activation was -30.4% (inactive).
With `CN(C)CCNC(=O)c1cc(-c2ccccc2)on1` the activation was 19.3% (inactive).
For `O=C(c1cc(-c2ccccc2)on1)N1CCc2cccnc21`, the activation was -8.92% (inactive).
In the case of `O=C(Nc1nc2ccccc2s1)c1cc(-c2ccccc2)on1`, the activation is reported as 9.12% (inactive).
In the case of `COc1ccccc1N1CCN(Cc2ccc(O)c3ncccc23)CC1`, the activation is reported as -35.6% (inactive).
For `OCC1CCN(Cc2ccc(O)c3ncccc23)CC1`, the activation was -24% (inactive).
In the case of `N#CC1(c2ccccc2)CCN(Cc2ccc(O)c3ncccc23)CC1`, the activation is reported as -19.9% (inactive).
In the case of `O=C(c1cc(-c2ccccc2)on1)N1CCC(N2CCOCC2)CC1`, the activation is reported as -12.6% (inactive).
In the case of `O=C(Nc1ccc2ccccc2n1)c1cc(-c2ccccc2)on1`, the activation is reported as -19.3% (inactive).
In the case of `O=C(Nc1nc(-c2ccccc2)cs1)c1cc(-c2ccccc2)on1`, the activation is reported as -4.82% (inactive).
With `OCC1CCN(c2nc(-c3ccccn3)nnc2-c2ccccc2)CC1` the activation was 37.3% (inactive).
With `Oc1ccc(CNC2CCc3ccccc32)c2cccnc12` (configuration not stated) the activation was -45.6% (inactive).
For `O=C(Nc1ncc(-c2ccccc2)o1)c1cc(-c2ccccc2)on1`, the activation was -19.3% (inactive).
With `Cn1c(-c2ccccc2)cnc1Nc1nc(-c2ccccn2)nnc1-c1ccccc1` the activation was 11.2% (inactive).
In the case of `Cc1ccc(CNC(=O)c2cc(-c3ccccc3)on2)cc1`, the activation is reported as -26.7% (inactive).
For `c1ccc(-c2cnc(Nc3nc(-c4ccccn4)nnc3-c3ccccc3)s2)cc1`, the activation was 1.03% (inactive).
In the case of `Oc1ccc(CN2CCC(Cc3ccccc3)CC2)c2cccnc12`, the activation is reported as -17.9% (inactive).
With `Cc1ccccc1CNC(=O)c1cc(-c2ccccc2)on1` the activation was 15.4% (inactive).
With `O=C(c1cc(-c2ccccc2)on1)N1CCC(N2CCCC2)CC1` the activation was -1.29% (inactive).
In the case of `O=C(NC1CCc2ccccc2C1)c1cc(-c2ccccc2)on1` (configuration not stated), the activation is reported as -15.1% (inactive).
For `CN1CCN(C(=O)c2cc(-c3ccccc3)on2)CC1`, the activation was -32.3% (inactive).
With `Cc1cccc(CNC(=O)c2cc(-c3ccccc3)on2)c1` the activation was -17.5% (inactive).
In the case of `Cc1ccc(NC(=O)c2cc(-c3ccccc3)on2)cn1`, the activation is reported as -0.441% (inactive).
With `CC(C)(C)OC(=O)N1CCN(Cc2ccc(O)c3ncccc23)CC1` the activation was -18.7% (inactive).
With `CC1CN(Cc2ccc(O)c3ncccc23)CC(C)O1` (configuration not stated) the activation was -40% (inactive).
In the case of `Oc1ccc(CNC2Cc3ccccc3C2)c2cccnc12`, the activation is reported as -38.8% (inactive).
In the case of `O=C(c1cc(-c2ccccc2)on1)N1CCC(CO)CC1`, the activation is reported as -15.4% (inactive).
With `Cn1c(-c2ccccc2)cnc1NC(=O)c1cc(-c2ccccc2)on1` the activation was 6.19% (inactive).

Test system: U2OS HRE-luciferase reporter, iron condition, luminescence
Assay: as above
Conditions: not given
How it was run: as §1
`c1ccc(-c2nnc(-c3ccccn3)nc2N2CCN(c3ccncc3)CC2)cc1` gave an AC40 of 22.9 µM.
For `c1ccc(-c2nnc(-c3ccccn3)nc2N2CCC(c3ccccc3)C2)cc1` (configuration not stated), the AC40 was 18.7 µM.
`COc1cccc(CNc2nc(-c3ccccn3)nnc2-c2ccccc2)c1` gave an AC40 of 10.7 µM.
`CCCCNC(=O)c1cc(-c2ccccc2)on1` gave an AC40 of 3.76 µM.
In the case of `Cc1cccc(NC(=O)c2cc(-c3ccccc3)on2)n1`, the AC40 is reported as > 38 µM (inactive).
`Cc1ccc(CNc2nc(-c3ccccn3)nnc2-c2ccccc2)cc1` showed an AC40 of 11.4 µM.
Compound `OCCCNc1nc(-c2ccccn2)nnc1-c1ccccc1` has an AC40 of 23.9 µM.
With `CC(Nc1nc(-c2ccccn2)nnc1-c1ccccc1)c1ccccc1` (configuration not stated) the AC40 was 10.3 µM.
With `CN(C)c1nc(-c2ccccn2)nnc1-c1ccccc1` the AC40 was 24.5 µM.
`c1ccc(-c2cccc(CNc3nc(-c4ccccn4)nnc3-c3ccccc3)c2)cc1` showed an AC40 of 10.1 µM.
For `O=C(Nc1ncc2ccccc2n1)c1cc(-c2ccccc2)on1`, the AC40 was > 38 µM (inactive).
With `O=C(NC1Cc2ccccc2C1)c1cc(-c2ccccc2)on1` the AC40 was > 38 µM (inactive).
In the case of `C[C@@H](Nc1nc(-c2ccccn2)nnc1-c1ccccc1)C1CCCCC1`, the AC40 is reported as 7.81 µM.
Compound `c1ccc(CNc2nc(-c3ccccn3)nnc2-c2ccccc2)cc1` has an AC40 of 9.31 µM.
`O=C(NCCCN1CCOCC1)c1cc(-c2ccccc2)on1` gave an AC40 of 10.3 µM.
With `O=C(NCCCO)c1cc(-c2ccccc2)on1` the AC40 was 5.66 µM.
Compound `O=C(NCCN1CCOCC1)c1cc(-c2ccccc2)on1` has an AC40 of 9.15 µM.
`c1ccc(CCNc2nc(-c3ccccn3)nnc2-c2ccccc2)cc1` gave an AC40 of 10.6 µM.
With `O=C(NCCCCO)c1cc(-c2ccccc2)on1` the AC40 was 1.29 µM.
With `O=C(NCc1ccccc1)c1cc(-c2ccccc2)on1` the AC40 was > 38 µM (inactive).
Compound `Cc1cccc(Nc2nc(-c3ccccn3)nnc2-c2ccccc2)n1` has an AC40 of 27.2 µM.
Compound `c1ccc(-c2nnc(-c3ccccn3)nc2NCCCN2CCOCC2)cc1` has an AC40 of 26.1 µM.
With `CN1CCN(c2nc(-c3ccccn3)nnc2-c2ccccc2)CC1` the AC40 was 25 µM.
`c1ccc(-c2nnc(-c3ccccn3)nc2Nc2cnc3ccccc3n2)cc1` showed an AC40 of 24.8 µM.
`C[C@@H](Nc1nc(-c2ccccn2)nnc1-c1ccccc1)c1ccccc1` showed an AC40 of 8.05 µM.
For `c1ccc(-c2csc(Nc3nc(-c4ccccn4)nnc3-c3ccccc3)n2)cc1`, the AC40 was > 38 µM (inactive).
Compound `c1ccc(-c2nnc(-c3ccccn3)nc2NCCc2ccccn2)cc1` has an AC40 of 24.3 µM.
Compound `Cc1ccc(Nc2nc(-c3ccccn3)nnc2-c2ccccc2)cn1` has an AC40 of 24.3 µM.
Work on `Cc1ccc(CNc2nc(-c3ccccn3)nnc2-c2ccccc2)cc1C` yielded an AC40 of 6.44 µM.
With `c1ccc(-c2nnc(-c3ccccn3)nc2NCc2ccccn2)cc1` the AC40 was 15.9 µM.
In the case of `CC(C)(C)c1ccc(CNc2nc(-c3ccccn3)nnc2-c2ccccc2)cc1`, the AC40 is reported as 20.6 µM.
Work on `Clc1cccc(CNc2nc(-c3ccccn3)nnc2-c2ccccc2)c1` yielded an AC40 of 11.6 µM.
`Cc1cccc(CNc2nc(-c3ccccn3)nnc2-c2ccccc2)c1` showed an AC40 of 8.97 µM.
For `CC(C)(C)CCNc1nc(-c2ccccn2)nnc1-c1ccccc1`, the AC40 was 10.2 µM and 8.22 µM.
Work on `C[C@H](Nc1nc(-c2ccccn2)nnc1-c1ccccc1)C1CCCCC1` yielded an AC40 of 9.72 µM.
`CC(C)(C)CCNC(=O)c1cc(-c2ccccc2)on1` showed an AC40 of 8.89 µM.
For `O=C(NCC1CC1)c1cc(-c2ccccc2)on1`, the AC40 was 3.19 µM.
Compound `O=C(NCCCn1ccnc1)c1cc(-c2ccccc2)on1` has an AC40 of 4.5 µM.
For `Cc1ccccc1CNc1nc(-c2ccccn2)nnc1-c1ccccc1`, the AC40 was 7.8 µM.
`c1ccc(-c2nnc(-c3ccccn3)nc2NCC2CC2)cc1` gave an AC40 of 24 µM.
In the case of `c1ccc(-c2nnc(-c3ccccn3)nc2NCc2cccnc2)cc1`, the AC40 is reported as 25.9 µM.
With `c1ccc(-c2nnc(Nc3nc(-c4ccccn4)nnc3-c3ccccc3)s2)cc1` the AC40 was > 38 µM (inactive).
For `c1ccc(-c2nnc(-c3ccccn3)nc2N2CCC(N3CCOCC3)CC2)cc1`, the AC40 was 21 µM.
In the case of `C=CCNc1nc(-c2ccccn2)nnc1-c1ccccc1`, the AC40 is reported as 26.5 µM.
In the case of `c1ccc(-c2ccc(CNc3nc(-c4ccccn4)nnc3-c3ccccc3)cc2)cc1`, the AC40 is reported as 9.52 µM.
Compound `c1ccc(-c2nnc(-c3ccccn3)nc2NCCN2CCOCC2)cc1` has an AC40 of 19.4 µM.
`COc1ccc(CNc2nc(-c3ccccn3)nnc2-c2ccccc2)cc1` showed an AC40 of 9.43 µM.
`c1ccc(-c2nnc(-c3ccccn3)nc2NCC2CCCCC2)cc1` showed an AC40 of 9.8 µM.
